System: Plasmodium falciparum
Assay: Antiplasmodial activity against Plasmodium falciparum K1 as [3H]hypoxanthine uptake
Format: functional, organism-based
Details: K1, 72 h
Outline: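 Erythrocytic stages of chloroquine- and pyrimethamine-resistant K1 strain grown in washed human A+ red cells, 2.5% hematocrit, 0.3% parasitemia. Medium was hypoxanthine-free RPMI 1640 with HEPES, NaHCO3, neomycin and AlbuMAX. DMSO stocks (10 mg/mL) tested as serial doubling dilutions for 48 h at 37 °C under 4% CO2, 3% O2, 93% N2. [3H]hypoxanthine then added for 24 h, cells harvested onto filters, scintillation counted.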

| IC50 | SMILES |
| --- | --- |
| 2800 nM | O=C(CCCOc1ccccc1)NC[C@H]1O[C@@H](n2cnc3c(NCc4ccc(Oc5ccccc5)cc4)ncnc32)[C@H](O)[C@@H]1O |
| 300 nM | O=C(Cc1cccc2ccccc12)NC[C@H]1O[C@@H](n2cnc3c(NCc4ccc(Oc5ccccc5)cc4)ncnc32)[C@H](O)[C@@H]1O |
| 3300 nM | O=C(NC[C@H]1O[C@@H](n2cnc3c(NCc4ccc(Oc5ccccc5)cc4)ncnc32)[C@H](O)[C@@H]1O)c1ccc(Oc2ccccc2)cc1 |
| 3500 nM | O=C(NC[C@H]1O[C@@H](n2cnc3c(NCc4ccc(Oc5ccccc5)cc4)ncnc32)[C@H](O)[C@@H]1O)c1cc(Cl)cc(Cl)c1 |
| 2100 nM | O=C(NC[C@H]1O[C@@H](n2cnc3c(NCc4ccc(Oc5ccccc5)cc4)ncnc32)[C@H](O)[C@@H]1O)c1ccc2c(c1)[nH]c(=O)n2Cc1ccccn1 |
| 3400 nM | COc1cccc(CC(=O)NC[C@H]2O[C@@H](n3cnc4c(NCc5ccc(Oc6ccccc6)cc5)ncnc43)[C@H](O)[C@@H]2O)c1 |
| 3300 nM | O=C(NC[C@H]1O[C@@H](n2cnc3c(NCc4ccc(Oc5ccccc5)cc4)ncnc32)[C@H](O)[C@@H]1O)c1ccc2c(c1)[nH]c(=O)n2COc1ccccc1 |
| > 8500 nM | O=C(CCCc1c[nH]c2ccccc12)NC[C@H]1O[C@@H](n2cnc3c(NCc4ccc(Oc5ccccc5)cc4)ncnc32)[C@H](O)[C@@H]1O |
| 4300 nM | CC(C)=CC(=O)NC[C@H]1O[C@@H](n2cnc3c(NCc4ccc(Oc5ccccc5)cc4)ncnc32)[C@H](O)[C@@H]1O |
| 4600 nM | CC(C)CCC(=O)NC[C@H]1O[C@@H](n2cnc3c(NCc4ccc(Oc5ccccc5)cc4)ncnc32)[C@H](O)[C@@H]1O |
| 4000 nM | O=C(NC[C@H]1O[C@@H](n2cnc3c(NCc4ccc(Oc5ccccc5)cc4)ncnc32)[C@H](O)[C@@H]1O)c1ccc2c(c1)ncn2Cc1ccccn1 |
| 900 nM | COCCCn1c(=O)[nH]c2cc(C(=O)NC[C@H]3O[C@@H](n4cnc5c(NCc6ccc(Oc7ccccc7)cc6)ncnc54)[C@H](O)[C@@H]3O)ccc21 |
| 2700 nM | C=CCn1cnc2cc(C(=O)NC[C@H]3O[C@@H](n4cnc5c(NCc6ccc(Oc7ccccc7)cc6)ncnc54)[C@H](O)[C@@H]3O)ccc21 |
| 2600 nM | O=C(CCCc1ccccc1)NC[C@H]1O[C@@H](n2cnc3c(NCc4ccc(Oc5ccccc5)cc4)ncnc32)[C@H](O)[C@@H]1O |
| 3100 nM | O=C(Cc1cccc(Cl)c1)NC[C@H]1O[C@@H](n2cnc3c(NCc4ccc(Oc5ccccc5)cc4)ncnc32)[C@H](O)[C@@H]1O |
| 2200 nM | O=C(NC[C@H]1O[C@@H](n2cnc3c(NCc4ccc(Oc5ccccc5)cc4)ncnc32)[C@H](O)[C@@H]1O)c1ccc2c(c1)ncn2Cc1cccc2ccccc12 |
| 1500 nM | CCCCCn1cnc2cc(C(=O)NC[C@H]3O[C@@H](n4cnc5c(NCc6ccc(Oc7ccccc7)cc6)ncnc54)[C@H](O)[C@@H]3O)ccc21 |
| 3100 nM | CCCCn1c(=O)[nH]c2cc(C(=O)NC[C@H]3O[C@@H](n4cnc5c(NCc6ccc(Oc7ccccc7)cc6)ncnc54)[C@H](O)[C@@H]3O)ccc21 |
| 2600 nM | COCCCn1cnc2cc(C(=O)NC[C@H]3O[C@@H](n4cnc5c(NCc6ccc(Oc7ccccc7)cc6)ncnc54)[C@H](O)[C@@H]3O)ccc21 |
| 2900 nM | O=C(NC[C@H]1O[C@@H](n2cnc3c(NCc4ccc(Oc5ccccc5)cc4)ncnc32)[C@H](O)[C@@H]1O)c1ccc2c(c1)[nH]c(=O)n2CCC1=CCCCC1 |

| SMILES | IC50 |
| --- | --- |
| CCN(CC)CCCC(C)Nc1ccnc2cc(Cl)ccc12 (stereo unspecified) [CHLOROQUINE] | 900 nM |
